Active and inactive are the calls of the source. The calls are words filed in the database; no cut-off is given here.
Legend:
[1] = biological target: T1, Lysine-specific demethylase 7A (Homo sapiens) (UniProt Q6ZMT4); assay: Displacement of C-terminally biotinylated-H3K4me3 (1 to 21 residues) peptide from KDM7A (PHD-JmjC) (unknown origin) at 100 uM preincubated for 15 mins followed by peptide addition measured after 1 hr by luminescence-based AlphaScreen assay
T1 sequence (whole entry): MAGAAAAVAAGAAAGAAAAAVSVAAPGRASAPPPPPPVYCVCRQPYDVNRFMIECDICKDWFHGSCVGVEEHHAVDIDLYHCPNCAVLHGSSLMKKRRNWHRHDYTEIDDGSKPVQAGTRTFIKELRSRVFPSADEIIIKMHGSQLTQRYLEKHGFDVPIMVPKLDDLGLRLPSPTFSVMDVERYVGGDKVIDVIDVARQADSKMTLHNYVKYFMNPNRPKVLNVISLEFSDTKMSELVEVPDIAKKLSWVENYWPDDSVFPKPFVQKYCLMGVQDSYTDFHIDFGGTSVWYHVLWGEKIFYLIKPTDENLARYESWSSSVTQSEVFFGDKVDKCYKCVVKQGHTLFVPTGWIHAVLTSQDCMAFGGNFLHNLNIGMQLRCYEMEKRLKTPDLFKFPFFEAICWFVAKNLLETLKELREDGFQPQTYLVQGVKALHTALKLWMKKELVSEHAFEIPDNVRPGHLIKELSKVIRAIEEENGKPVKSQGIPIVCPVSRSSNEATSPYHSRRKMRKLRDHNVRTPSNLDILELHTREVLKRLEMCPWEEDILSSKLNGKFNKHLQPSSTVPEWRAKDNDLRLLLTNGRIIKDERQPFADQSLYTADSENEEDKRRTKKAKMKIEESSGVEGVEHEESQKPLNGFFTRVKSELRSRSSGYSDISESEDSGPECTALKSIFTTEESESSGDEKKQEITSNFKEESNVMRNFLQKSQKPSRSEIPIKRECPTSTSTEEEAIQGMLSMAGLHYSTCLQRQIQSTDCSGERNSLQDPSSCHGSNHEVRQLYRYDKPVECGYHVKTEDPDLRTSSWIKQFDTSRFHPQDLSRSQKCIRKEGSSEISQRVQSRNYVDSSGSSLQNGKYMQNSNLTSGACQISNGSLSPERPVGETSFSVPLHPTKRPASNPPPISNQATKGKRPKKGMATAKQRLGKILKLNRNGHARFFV

[2] = biological target: T1, Lysine-specific demethylase 7A (Homo sapiens); assay: Inhibition of KDM7A (PHD-JmjC) (unknown origin) demethylation activity at 100 uM preincubated for 10 mins followed by H3(1-15)K9me2 peptide substrate addition by MALDI-TOF-MS analysis
[3] = biological target: Histone lysine demethylase PHF8 (Homo sapiens) (UniProt Q9UPP1); assay: Displacement of C-terminally biotinylated-H3K4me3 (1 to 21 residues) peptide from KDM7B (PHD-JmjC) (unknown origin) at 100 uM preincubated for 15 mins followed by peptide addition measured after 1 hr by luminescence-based AlphaScreen assay
Histone lysine demethylase PHF8 (Homo sapiens), sequence (Q9UPP1 whole entry, the tested form may be a part): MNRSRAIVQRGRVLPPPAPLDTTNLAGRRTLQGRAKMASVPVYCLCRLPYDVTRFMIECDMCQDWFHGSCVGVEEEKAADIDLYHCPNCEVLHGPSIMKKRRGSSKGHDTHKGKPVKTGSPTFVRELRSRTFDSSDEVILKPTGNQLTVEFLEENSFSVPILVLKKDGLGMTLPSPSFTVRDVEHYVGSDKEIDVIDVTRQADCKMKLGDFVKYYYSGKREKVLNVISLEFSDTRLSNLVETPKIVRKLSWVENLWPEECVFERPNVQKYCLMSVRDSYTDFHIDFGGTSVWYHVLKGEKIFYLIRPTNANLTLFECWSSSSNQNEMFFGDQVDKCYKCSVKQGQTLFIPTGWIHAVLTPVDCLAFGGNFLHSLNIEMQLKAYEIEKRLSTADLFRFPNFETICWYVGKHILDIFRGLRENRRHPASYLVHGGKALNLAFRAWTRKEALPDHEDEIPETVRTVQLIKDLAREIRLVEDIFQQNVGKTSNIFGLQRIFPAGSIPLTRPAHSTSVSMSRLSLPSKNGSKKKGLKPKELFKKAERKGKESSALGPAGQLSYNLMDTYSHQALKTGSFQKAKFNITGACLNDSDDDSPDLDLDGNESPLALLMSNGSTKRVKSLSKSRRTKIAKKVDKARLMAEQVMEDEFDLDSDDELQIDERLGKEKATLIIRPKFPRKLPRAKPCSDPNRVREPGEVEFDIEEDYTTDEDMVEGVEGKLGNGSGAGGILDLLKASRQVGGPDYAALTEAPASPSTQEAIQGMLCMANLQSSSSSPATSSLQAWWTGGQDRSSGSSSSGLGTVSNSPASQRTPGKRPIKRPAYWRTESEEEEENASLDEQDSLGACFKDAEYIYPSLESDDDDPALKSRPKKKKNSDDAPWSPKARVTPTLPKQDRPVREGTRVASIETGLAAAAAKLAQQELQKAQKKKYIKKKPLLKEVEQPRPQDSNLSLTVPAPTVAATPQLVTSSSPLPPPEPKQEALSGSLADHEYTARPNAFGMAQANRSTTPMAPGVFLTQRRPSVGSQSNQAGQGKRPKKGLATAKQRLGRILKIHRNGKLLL

[4] = biological target: Lysine-specific demethylase 5A (Homo sapiens) (UniProt P29375); assay: Mixed type inhibition of KDM5A (L88 to G353 residues) ARID/PHD1/2/3 deletion mutant (unknown origin) demethylation activity using H3(1-21)K4me3 peptide as substrate measured every 30 seconds over 25 mins by formaldehyde dehydrogenase coupled activity assay based Lineweaver-Burk plot analysis
Lysine-specific demethylase 5A (Homo sapiens), sequence (P29375 whole entry, the tested form may be a part): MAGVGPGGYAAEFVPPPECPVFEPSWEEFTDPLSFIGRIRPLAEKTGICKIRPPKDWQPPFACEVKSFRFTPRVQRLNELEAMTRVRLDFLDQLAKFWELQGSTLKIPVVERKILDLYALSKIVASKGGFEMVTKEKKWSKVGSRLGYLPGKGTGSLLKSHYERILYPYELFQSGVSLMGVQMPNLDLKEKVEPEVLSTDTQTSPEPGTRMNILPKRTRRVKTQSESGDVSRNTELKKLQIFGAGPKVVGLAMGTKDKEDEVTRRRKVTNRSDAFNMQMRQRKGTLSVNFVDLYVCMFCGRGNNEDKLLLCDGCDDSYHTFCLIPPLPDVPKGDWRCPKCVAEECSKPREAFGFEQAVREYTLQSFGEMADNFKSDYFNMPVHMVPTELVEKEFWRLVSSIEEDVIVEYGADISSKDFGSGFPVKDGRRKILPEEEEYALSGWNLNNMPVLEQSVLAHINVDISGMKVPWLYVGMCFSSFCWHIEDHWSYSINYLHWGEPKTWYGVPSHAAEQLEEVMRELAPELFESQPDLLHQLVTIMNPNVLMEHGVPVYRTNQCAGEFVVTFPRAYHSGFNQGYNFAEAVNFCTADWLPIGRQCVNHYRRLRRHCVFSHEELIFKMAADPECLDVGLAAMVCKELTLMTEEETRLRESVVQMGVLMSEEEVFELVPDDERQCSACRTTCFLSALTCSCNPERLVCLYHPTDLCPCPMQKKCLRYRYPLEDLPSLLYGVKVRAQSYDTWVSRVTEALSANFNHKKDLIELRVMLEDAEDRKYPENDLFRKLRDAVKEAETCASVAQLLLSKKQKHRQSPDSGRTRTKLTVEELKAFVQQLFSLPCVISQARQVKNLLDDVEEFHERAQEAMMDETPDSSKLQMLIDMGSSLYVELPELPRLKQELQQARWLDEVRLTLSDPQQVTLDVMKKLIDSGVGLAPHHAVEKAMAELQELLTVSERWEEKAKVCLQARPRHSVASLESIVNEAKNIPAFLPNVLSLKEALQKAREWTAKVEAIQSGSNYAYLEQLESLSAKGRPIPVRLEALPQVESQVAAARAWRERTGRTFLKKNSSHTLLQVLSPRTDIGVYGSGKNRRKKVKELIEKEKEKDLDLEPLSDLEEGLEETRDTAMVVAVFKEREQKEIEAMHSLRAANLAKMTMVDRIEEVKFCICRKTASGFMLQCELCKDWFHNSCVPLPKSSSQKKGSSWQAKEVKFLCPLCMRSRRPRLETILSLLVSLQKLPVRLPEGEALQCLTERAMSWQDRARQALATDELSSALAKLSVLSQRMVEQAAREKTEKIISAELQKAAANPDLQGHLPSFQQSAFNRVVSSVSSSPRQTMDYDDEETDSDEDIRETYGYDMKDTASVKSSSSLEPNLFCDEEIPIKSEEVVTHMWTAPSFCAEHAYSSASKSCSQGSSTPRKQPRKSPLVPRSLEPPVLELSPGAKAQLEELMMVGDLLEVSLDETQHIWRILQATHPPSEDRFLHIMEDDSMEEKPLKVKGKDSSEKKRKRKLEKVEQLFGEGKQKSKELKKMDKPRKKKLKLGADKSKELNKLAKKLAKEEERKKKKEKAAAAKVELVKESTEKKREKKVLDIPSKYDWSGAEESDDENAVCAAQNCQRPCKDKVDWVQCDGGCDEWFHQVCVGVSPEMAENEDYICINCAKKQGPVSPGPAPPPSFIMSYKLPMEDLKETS
Procedure, shortened: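 FDH enzyme-coupled fluorescence assay of KDM5A_c2 demethylation, with formaldehyde production as the read-out. Kinetic analysis is made against the H3K4me3 substrate, and α and Ki are derived to assign the inhibition mode.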

[5] = biological target: Lysine-specific demethylase 5A (Homo sapiens) (UniProt P29375); assay: Substrate activity at KDM5A (L88 to G353 residues) ARID/PHD1/2/3 deletion mutant (unknown origin) demethylation activity assessed as formaldehyde production measured every 30 seconds over 25 mins in absence of H3K4me3

SMILES | inhibition [1] | inhibition [2] | inhibition [3] | inhibition [4] | Activity [5]
CCCCc1oc2ccccc2c1C(=O)c1cc(I)c(OCC[N+](C)(C)C)c(I)c1 | inactive | 17% | inactive |  | 
CCCCc1oc2ccccc2c1C(=O)c1ccc(OCCC[N+](C)(C)C)cc1 |  | 100% |  | Active | inactive
Cc1oc2ccccc2c1C(=O)c1ccc(OCCC[N+](C)(C)C)cc1 |  | 100% |  |  | 
CCCCc1oc2ccccc2c1C(=O)c1ccc(OCCCN(C)C)cc1 |  | 100% | inactive |  | 
CCCCc1oc2ccccc2c1C(=O)c1cc(I)c(OCCC[N+](C)(C)C)c(I)c1 |  | 100% | inactive |  | 

Reference: ChEMBL document CHEMBL4118181, “Investigations on small molecule inhibitors targeting the histone H3K4 tri-methyllysine binding PHD-finger of JmjC histone demethylases” (Bioorg Med Chem, 2018)
